Data reported in ChEMBL document CHEMBL4627265, “Optimization of 8-oxoadenines with toll-like-receptor 7 and 8 activity” (Bioorg Med Chem Lett, 2020).
Activity calls are given as the source filed them. No cut-off for these calls is given here.

Columns and labels:
Assay type in all cases: cell-based
[1] = target: T1, Toll-like receptor 7 (Homo sapiens) (UniProt Q9NYK1); assay: Agonist activity at TLR7 in human PBMC assessed as induction of plasmacytoid dendritic cell maturation by measuring CD80 level at 0.1 uM after 6 hrs by flow cytometry
T1 sequence (whole entry): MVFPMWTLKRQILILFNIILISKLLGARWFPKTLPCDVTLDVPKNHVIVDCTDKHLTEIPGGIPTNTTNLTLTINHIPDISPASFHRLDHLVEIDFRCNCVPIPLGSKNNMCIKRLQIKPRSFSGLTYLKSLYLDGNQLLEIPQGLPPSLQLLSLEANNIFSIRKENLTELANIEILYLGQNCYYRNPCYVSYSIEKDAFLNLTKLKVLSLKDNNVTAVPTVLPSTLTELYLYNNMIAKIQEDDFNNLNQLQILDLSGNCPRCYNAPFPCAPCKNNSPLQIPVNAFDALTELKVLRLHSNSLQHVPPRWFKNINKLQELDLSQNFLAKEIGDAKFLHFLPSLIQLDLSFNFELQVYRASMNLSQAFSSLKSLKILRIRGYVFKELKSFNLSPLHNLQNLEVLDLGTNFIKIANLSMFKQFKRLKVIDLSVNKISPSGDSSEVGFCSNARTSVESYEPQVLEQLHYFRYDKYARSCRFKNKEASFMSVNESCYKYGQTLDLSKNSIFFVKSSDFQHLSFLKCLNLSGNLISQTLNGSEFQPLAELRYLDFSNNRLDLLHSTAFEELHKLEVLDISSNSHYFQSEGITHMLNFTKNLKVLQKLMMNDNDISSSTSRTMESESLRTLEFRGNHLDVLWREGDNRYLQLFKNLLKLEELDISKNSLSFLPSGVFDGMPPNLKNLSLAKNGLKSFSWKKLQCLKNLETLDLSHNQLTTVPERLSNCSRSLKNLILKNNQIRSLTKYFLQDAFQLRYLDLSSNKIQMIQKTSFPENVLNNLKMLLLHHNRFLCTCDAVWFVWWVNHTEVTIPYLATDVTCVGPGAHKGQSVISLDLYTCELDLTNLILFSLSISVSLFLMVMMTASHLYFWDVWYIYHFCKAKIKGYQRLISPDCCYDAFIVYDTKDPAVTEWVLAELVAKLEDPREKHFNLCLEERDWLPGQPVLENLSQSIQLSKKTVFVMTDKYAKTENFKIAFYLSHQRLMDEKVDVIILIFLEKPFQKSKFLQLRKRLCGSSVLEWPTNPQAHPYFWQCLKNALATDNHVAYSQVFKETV
Summary of the method: (§1)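 hPBMCs stimulated 6 h at a single 0.1 μM dose; HLA-DR, MHC-I, CD80 and CD86 on mDCs and pDCs measured by flow cytometry, expressed as fold change versus unstimulated cells. Mean ± SD of three independent experiments in three different donors.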

[2] = target: T1, Toll-like receptor 7 (Homo sapiens); assay: Agonist activity at TLR7 in human PBMC assessed as induction of plasmacytoid dendritic cell maturation by measuring MHC-1 level at 0.1 uM after 6 hrs by flow cytometry; summary of the method: as §1
[3] = target: T2, Toll-like receptor 9 (Homo sapiens) (UniProt Q9NR96); assay: Agonist activity at human TLR9 expressed in HEK293 cells by SEAP reporter gene assay
T2 sequence (whole entry): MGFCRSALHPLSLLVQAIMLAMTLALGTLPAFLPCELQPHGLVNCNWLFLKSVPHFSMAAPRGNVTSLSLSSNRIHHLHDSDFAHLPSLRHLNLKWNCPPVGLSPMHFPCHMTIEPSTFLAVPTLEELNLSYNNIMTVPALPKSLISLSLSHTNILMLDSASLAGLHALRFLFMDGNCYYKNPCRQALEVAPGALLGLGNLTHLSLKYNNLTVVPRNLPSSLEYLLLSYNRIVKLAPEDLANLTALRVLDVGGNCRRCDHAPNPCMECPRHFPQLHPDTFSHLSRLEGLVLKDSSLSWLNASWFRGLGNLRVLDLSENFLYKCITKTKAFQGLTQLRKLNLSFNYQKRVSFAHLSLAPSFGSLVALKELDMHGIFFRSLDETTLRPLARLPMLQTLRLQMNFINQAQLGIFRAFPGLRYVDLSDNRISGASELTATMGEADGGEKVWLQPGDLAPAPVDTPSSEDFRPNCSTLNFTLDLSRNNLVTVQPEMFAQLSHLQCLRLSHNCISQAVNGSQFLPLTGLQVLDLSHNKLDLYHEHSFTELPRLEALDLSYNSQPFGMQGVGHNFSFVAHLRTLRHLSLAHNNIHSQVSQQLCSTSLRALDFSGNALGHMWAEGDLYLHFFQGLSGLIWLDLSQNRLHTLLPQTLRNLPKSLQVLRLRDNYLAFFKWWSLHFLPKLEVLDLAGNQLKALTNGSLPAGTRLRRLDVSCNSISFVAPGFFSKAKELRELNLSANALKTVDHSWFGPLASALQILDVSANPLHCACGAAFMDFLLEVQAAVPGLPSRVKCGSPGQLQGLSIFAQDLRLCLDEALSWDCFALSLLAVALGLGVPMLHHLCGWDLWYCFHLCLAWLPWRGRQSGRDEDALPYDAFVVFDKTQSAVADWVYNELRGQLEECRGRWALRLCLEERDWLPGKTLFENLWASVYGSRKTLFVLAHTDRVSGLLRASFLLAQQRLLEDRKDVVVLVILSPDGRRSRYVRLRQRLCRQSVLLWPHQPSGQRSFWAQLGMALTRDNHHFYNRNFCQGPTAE

Activity [1]: inactive
Activity [2]: inactive
Activity [3]: inactive
SMILES: Nc1nc(OCCCCO)nc2c1[nH]c(=O)n2CC1CCNCC1
